# Data reported in ChEMBL document CHEMBL4513216, “Probing the Open Global Health Chemical Diversity Library for Multistage-Active Starting Points for Next-Generation Antimalarials” (ACS Infect Dis, 2020).
# Assay: Toxicity liver stage against HepG2, at 10uM
# Format: cell-based
# Parameters: test concentration 10 uM, cell line HepG2-A16-CD81EGFP
# Settings: human, HepG2-A16-CD81EGFP cells; read-out: INHIBITION
# Method in brief: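 Uninfected HepG2-A16-CD81EGFP cells, 3 × 10^3 per well, 1536-well, plated on prespotted compound at 10 μM final, parasite-free screening media added to match infected plates; puromycin 10 μM positive, DMSO 0.5% negative; run in parallel with 48 h PbLuc assay at 37 °C, 5% CO2; viability by CellTiter-Glo luminescence, normalized to controls.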
row,SMILES,cytotoxicity at 10 µM [%]
1,FC(F)(F)c1ccc(-c2noc3c2CN(CC2CCCO2)CC3)cc1 (stereo unspecified),1.99
2,CCCC1(C(=O)O)CCCN(C(=O)c2cc(Cl)ccc2F)C1 (stereo unspecified),0.515
3,Cc1cc(C)n(C2CCN(c3ncnc4c3CCC4)C2)n1 (stereo unspecified),23.6
4,COc1cnc(CN2CC(=O)N(c3ccc(C)cc3)CC2C)cc1O (stereo unspecified),4.01
5,CS(=O)(=O)CCN1CC(c2ccccc2)(c2ccccc2)CCC1=O,0.623
6,N[C@H]1CN(C(=O)CCC(F)(F)F)C[C@@H]1c1ccccc1,6.95
7,O=C(c1ncc[nH]1)N1CCC(n2cc(-c3cccc(Cl)c3)nn2)CC1,5.28
8,CN1CCN(C2CCN(CCOc3ccc(Cl)cc3)CC2)C1=O,-5.36
9,c1ccc(-c2nccc(CNC3CCc4ncnn4C3)n2)cc1 (stereo unspecified),0.787
10,CC(C)c1nccn1C1CCCN(C(=O)CCNS(C)(=O)=O)C1 (stereo unspecified),-3.71
11,CCC(O)CN1CCN(C(=O)c2cc(Cl)cc3cccnc23)CC1 (stereo unspecified),-13.7
12,Cc1cc(C(=O)NCc2ccnc(N3CCN(C)CC3)c2)sc1C,-11.7
13,Cc1cnn(CC2CCCCN2Cc2nc(C)c3ccccc3n2)c1 (stereo unspecified),-8.54
14,O=c1[nH]c(CCN2CCCCC2Cn2cccn2)nc2ccccc12 (stereo unspecified),-16.4
15,CC(C)c1nnc(CN2CCN(CC(O)c3ccccc3)CC2)o1 (stereo unspecified),-7.03
16,CC(Cn1ccnc1)NC(=O)N(C)Cc1ccc2c(c1)OCCO2 (stereo unspecified),-29.5
17,Cc1cc(C)c(CNC(=O)NCC(O)COc2ccccc2)c(=O)[nH]1 (stereo unspecified),-5.75
18,CS(=O)(=O)NC1CCN(C(=O)NCCNc2ccccn2)CC1,-0.685
19,CCc1nc(CN(C)CC(c2cccs2)N2CCOCC2)no1 (stereo unspecified),-2.36

row,SMILES,cytotoxicity at 10 µM [%]
1,Cc1nn(C)c(N(C)C)c1CNCCCN(C)S(C)(=O)=O,-4.07
2,O=C(Nc1ncn(CC(=O)N2CCCCCC2)n1)C1CCCO1 (stereo unspecified),-4.56
3,Cc1cc(CNCc2c(C)nn(C)c2N2CCOCC2)no1,-8.11
4,Cc1nc(C)n(CC2CCCN2Cc2nc(-c3cccs3)no2)n1 (stereo unspecified),-4.02
5,Cc1cc(CN2CCN(CC(O)c3ccccc3)CC2)no1 (stereo unspecified),-14.4
6,COc1ccc(CC(=O)NC2(C)CCS(=O)(=O)C2)cc1F (stereo unspecified),2.05
7,Cc1cc(CN(C)C(=O)c2ccc(Cl)c(S(C)(=O)=O)c2)no1,-2.77
8,O=C(C1CCN(c2snc3ccccc23)CC1)N1CCCCCC1,11.7
9,CCn1cnnc1CNC(=O)c1ccc(Cl)cc1F,-0.457
10,CC1CCN(S(=O)(=O)NCCCn2cncn2)CC1,-4.91
11,c1csc(-c2nc(CN3CCOC(Cn4cccn4)C3)co2)c1 (stereo unspecified),-11.1
12,O=C(CCC(=O)N1CCCC1c1cccs1)N1CCc2sccc2C1 (stereo unspecified),-8.45
13,Cc1cnn(CC2CCCCN2Cc2nc(-c3ccoc3)no2)c1 (stereo unspecified),-7.2
14,O=C(c1ccccc1OCC1CC1)N1CCCC(n2ccnc2)C1 (stereo unspecified),-1.8
15,Cc1cn2c(n1)CCC(NC(=O)c1cnc(C)nc1C(C)C)C2 (stereo unspecified),-0.144
16,COCCn1c(=O)n(C)c(=O)c2ccc(C3CCC(CN)CC3)nc21 (stereo unspecified),-0.2
17,COCCN1C[C@@H](C)[C@@]2(COCCN(C(=O)c3ccccn3)C2)C1,9.58
18,CCN1CCC2(CC1)C(=O)N(c1ccc(C)nc1)CCN2CC(C)C,16.4
19,Cn1ccnc1CN1CCC2(CC1)COCCN(S(C)(=O)=O)C2,3.39

row,SMILES,cytotoxicity at 10 µM [%]
1,Cn1nc(C2CCCN(Cc3cc(F)cc(F)c3)C2)c2nccnc21 (stereo unspecified),-16.3
2,c1cnc(NCc2ncn3c2CN(Cc2cccnc2)CCC3)nc1,-8.81
3,Cc1nc2c(c(NC(C)C)n1)CCN(C1CCOCC1)CC2,9.26
4,CN(Cc1cccnc1)[C@@H]1CN(Cc2cnn(C)c2)[C@@H]2CCCO[C@H]12,-2.1
5,Cc1cccc(CN2C(=O)CO[C@@H]3CN(Cc4nccn4C)C[C@H]32)c1,-16.7
6,Cc1nc(CN2CCC3(CCCN(Cc4cccnc4)C3)C2=O)cs1 (stereo unspecified),20.8
7,COCCN1CCO[C@@H]2CN(Cc3ccccn3)C[C@@H]2C1,-3.06
8,c1coc(CN2C[C@@H]3OCCN(CCN4CCCC4)[C@@H]3C2)c1,-1.52
9,CCOC(=O)C1CN(CC2CC2)Cc2ncn(CC)c21 (stereo unspecified),12.2
10,COc1c(CNC2CCc3c(Cl)cccc32)c(C)nn1C (stereo unspecified),13.3
11,Cc1nc(CN2CCO[C@@H]3CN(C(=O)NC(C)C)CC[C@@H]3C2)cs1,0.41
12,c1cncc(C2COC3(CCN(Cc4nccs4)CC3)C2)c1 (stereo unspecified),1.7
13,O=S(=O)(C1CC1)N1Cc2[nH]nc(COCC3CC3)c2C1,16.4
14,Cc1cc(CN2C[C@H]3CCC[C@@]3(COCC3CCOCC3)C2)no1,0.073
15,O=C(NC1CCC1)[C@H]1C[C@@H]2[C@@H](C1)OCCN2CC1CC1,-2.17
16,Cc1cccc(-n2cc3[nH]c(=O)[nH]n3c2=O)c1,2.48
17,COc1cccc(-n2cc3[nH]c(=O)n(Cc4cccc(F)c4)n3c2=O)c1,0.647
18,Cc1nc(=O)c(CC(=O)N2C[C@H]3CC[C@@H](C2)N(CC2CCC2)C3)c(C)[nH]1,9.6
